Reference: ChEMBL document CHEMBL2311499, “Synthesis, antiproliferative activity and tubulin targeting effect of acridinone and dioxophenothiazine derivatives” (Eur J Med Chem, 2013)
One block for each molecule: values may come before it. The source made the active and inactive calls. The calls are words filed in the database; no cut-off is given here.

Assays:
[1] = tested on: CAL-33; assay: Cell cycle arrest in human CAL33 cells assessed as accumulation at G2 phase at 0.5 uM after 24 hrs flow cytometry
[2] = tested on: HT-29; assay: Cell cycle arrest in human HT-29 cells assessed as accumulation at G1 phase at 5 uM after 24 hrs flow cytometry; format: functional
Procedure, shortened: (§1)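 Flow cytometry: 2.5–4 × 10⁵ cells were seeded in 6-well plates, grown 24 h, then treated for 24 h. Floating and adherent cells were pooled and fixed in cold 70% ethanol for 24 h. Results are reported as the percentage of cells in sub-G1, G1, S and G2 phases.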

[3] = tested on: HL-60; assay: Cell cycle arrest in human HL60 cells assessed as accumulation at G1 phase at 5 uM after 24 hrs flow cytometry; format: functional
Procedure, shortened: as §1

[4] = molecular target: DNA topoisomerase 2-alpha (Homo sapiens) (UniProt P11388); assay: Inhibition of human topoisomerase 2-mediated supercoiled plasmid DNA cleavage at 50 uM after 30 min by agarose gel electrophoresis
DNA topoisomerase 2-alpha (Homo sapiens), sequence (P11388 whole entry): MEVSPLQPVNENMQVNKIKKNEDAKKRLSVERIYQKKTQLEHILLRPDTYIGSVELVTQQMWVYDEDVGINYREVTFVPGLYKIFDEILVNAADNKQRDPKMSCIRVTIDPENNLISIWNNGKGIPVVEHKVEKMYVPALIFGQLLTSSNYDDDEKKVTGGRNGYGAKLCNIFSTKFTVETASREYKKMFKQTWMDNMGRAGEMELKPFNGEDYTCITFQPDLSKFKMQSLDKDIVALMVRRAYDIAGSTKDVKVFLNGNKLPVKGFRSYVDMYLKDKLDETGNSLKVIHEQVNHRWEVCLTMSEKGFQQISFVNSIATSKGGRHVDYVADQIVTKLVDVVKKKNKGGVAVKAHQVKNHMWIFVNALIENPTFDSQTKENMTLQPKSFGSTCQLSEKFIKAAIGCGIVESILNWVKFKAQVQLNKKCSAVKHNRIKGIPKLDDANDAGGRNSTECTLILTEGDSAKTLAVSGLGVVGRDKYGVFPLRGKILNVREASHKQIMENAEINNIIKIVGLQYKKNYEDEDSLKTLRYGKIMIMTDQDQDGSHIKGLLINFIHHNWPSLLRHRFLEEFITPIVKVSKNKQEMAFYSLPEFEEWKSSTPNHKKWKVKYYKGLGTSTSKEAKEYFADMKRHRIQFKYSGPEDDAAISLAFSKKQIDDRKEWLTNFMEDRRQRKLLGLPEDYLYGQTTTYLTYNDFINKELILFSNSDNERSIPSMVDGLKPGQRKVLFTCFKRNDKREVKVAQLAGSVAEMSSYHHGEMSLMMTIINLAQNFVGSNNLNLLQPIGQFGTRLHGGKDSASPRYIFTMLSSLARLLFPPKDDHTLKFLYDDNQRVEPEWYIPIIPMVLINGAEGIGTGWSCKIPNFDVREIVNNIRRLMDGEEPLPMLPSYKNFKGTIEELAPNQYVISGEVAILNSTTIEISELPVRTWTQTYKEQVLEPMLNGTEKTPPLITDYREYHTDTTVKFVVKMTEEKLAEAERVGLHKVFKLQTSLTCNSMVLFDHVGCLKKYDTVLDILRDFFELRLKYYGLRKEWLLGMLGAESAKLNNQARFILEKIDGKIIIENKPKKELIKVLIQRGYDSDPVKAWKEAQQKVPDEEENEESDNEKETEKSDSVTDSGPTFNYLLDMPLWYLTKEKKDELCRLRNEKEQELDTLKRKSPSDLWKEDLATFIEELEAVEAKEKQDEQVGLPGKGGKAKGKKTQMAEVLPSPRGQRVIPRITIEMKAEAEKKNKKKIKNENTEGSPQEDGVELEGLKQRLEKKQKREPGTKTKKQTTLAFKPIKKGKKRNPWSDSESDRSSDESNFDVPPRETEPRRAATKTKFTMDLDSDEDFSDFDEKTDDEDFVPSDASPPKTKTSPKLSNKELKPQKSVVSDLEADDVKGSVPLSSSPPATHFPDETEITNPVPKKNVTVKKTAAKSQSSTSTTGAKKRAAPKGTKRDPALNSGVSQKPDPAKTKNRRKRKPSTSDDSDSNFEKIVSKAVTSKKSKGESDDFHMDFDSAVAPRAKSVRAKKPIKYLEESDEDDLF

[5] = tested on: DU-145; assay: Antiproliferative activity against human DU145 cells after 72 hrs by MTT assay; format: functional, cell-based; settings: DU-145, 72 h
Procedure, shortened: (§2)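 MTT viability readout. Cells were seeded at (1.6–1.8) × 10⁴ per well in medium with 10% FBS. After 72 h they were serum-deprived, then treated next day with a range of concentrations. MTT (4 mg/mL) was added for 4 h at 37 °C, 5% CO₂, followed by SDS/HCl lysis and absorbance at 570 nm. IC50 is the concentration giving 50% inhibition of proliferation relative to untreated controls.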

[6] = tested on: HT-29; assay: Cell cycle arrest in human HT-29 cells assessed as accumulation at sub-G1 phase at 5 uM after 24 hrs flow cytometry; format: functional
Procedure, shortened: as §1

[7] = tested on: PC-3; assay: Antiproliferative activity against human PC3 cells after 72 hrs by MTT assay; format: functional, cell-based; settings: PC-3, 72 h
Procedure, shortened: as §2

[8] = Inhibition of bovine tubulin polymerization after 1 hr; parameters: species or system Bos taurus
[9] = tested on: HT-29; assay: Antiproliferative activity against human HT-29 cells after 72 hrs by MTT assay; format: functional, cell-based; settings: HT-29, 72 h
Procedure, shortened: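 HT29 cells were seeded at (1.6–1.8) × 10⁴ per well in medium with 10% FBS, serum-starved after 72 h, and treated the following day for 72 h. Viability was read by MTT (4 mg/mL, 4 h, 37 °C, 5% CO₂) with SDS/HCl solubilisation and absorbance at 570 nm. IC50 is the concentration giving 50% inhibition of proliferation relative to untreated controls.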

[10] = tested on: HL-60; assay: Cell cycle arrest in human HL60 cells assessed as accumulation at G1 phase at 0.5 uM after 24 hrs flow cytometry; format: functional
Procedure, shortened: as §1

[11] = tested on: HT-29; assay: Cell cycle arrest in human HT-29 cells assessed as accumulation at G1 phase at 0.5 uM after 24 hrs flow cytometry; format: functional
Procedure, shortened: as §1

[12] = tested on: HL-60; assay: Antiproliferative activity against human HL60 cells after 72 hrs by MTT assay; format: functional, cell-based; settings: HL-60, 72 h
Procedure, shortened: as §2

[13] = tested on: HL-60; assay: Cell cycle arrest in human HL60 cells assessed as accumulation at S phase at 0.5 uM after 24 hrs flow cytometry; format: functional
Procedure, shortened: as §1

[14] = tested on: HT-29; assay: Cell cycle arrest in human HT-29 cells assessed as accumulation at S phase at 0.5 uM after 24 hrs flow cytometry; format: functional
Procedure, shortened: as §1

[15] = tested on: CAL-33; assay: Antiproliferative activity against human CAL33 cells after 72 hrs by MTT assay; format: functional, cell-based; settings: CAL-33, 72 h
Procedure, shortened: as §2

[16] = tested on: HT-29; assay: Cell cycle arrest in human HT-29 cells assessed as accumulation at G2 phase at 5 uM after 24 hrs flow cytometry; format: functional
Procedure, shortened: as §1

[17] = tested on: HL-60; assay: Cell cycle arrest in human HL60 cells assessed as accumulation at S phase at 5 uM after 24 hrs flow cytometry; format: functional
Procedure, shortened: as §1

[18] = tested on: HL-60; assay: Cell cycle arrest in human HL60 cells assessed as accumulation at G2 phase at 5 uM after 24 hrs flow cytometry; format: functional
Procedure, shortened: as §1

[19] = tested on: HT-29; assay: Cell cycle arrest in human HT-29 cells assessed as accumulation at S phase at 5 uM after 24 hrs flow cytometry; format: functional
Procedure, shortened: as §1

[20] = tested on: HL-60; assay: Cell cycle arrest in human HL60 cells assessed as accumulation at G2 phase at 0.5 uM after 24 hrs flow cytometry; format: functional
Procedure, shortened: as §1

[21] = tested on: HL-60; assay: Cell cycle arrest in human HL60 cells assessed as accumulation at sub-G1 phase at 0.5 uM after 24 hrs flow cytometry; format: functional
Procedure, shortened: as §1

[22] = tested on: HL-60; assay: Cell cycle arrest in human HL60 cells assessed as accumulation at sub-G1 phase at 5 uM after 24 hrs flow cytometry; format: functional
Procedure, shortened: as §1

[23] = tested on: HT-29; assay: Cell cycle arrest in human HT-29 cells assessed as accumulation at sub-G1 phase at 0.5 uM after 24 hrs flow cytometry; format: functional
Procedure, shortened: as §1

[24] = tested on: CAL-33; assay: Cell cycle arrest in human CAL33 cells assessed as accumulation at sub-G1 phase at 0.5 uM after 24 hrs flow cytometry; format: functional
Procedure, shortened: as §1

[25] = tested on: CAL-33; assay: Cell cycle arrest in human CAL33 cells assessed as accumulation at G1 phase at 0.5 uM after 24 hrs flow cytometry; format: functional
Procedure, shortened: as §1

[26] = tested on: HT-29; assay: Cell cycle arrest in human HT-29 cells assessed as accumulation at G2 phase at 0.5 uM after 24 hrs flow cytometry; format: functional
Procedure, shortened: as §1

[27] = tested on: CAL-33; assay: Cell cycle arrest in human CAL33 cells assessed as accumulation at G2 phase at 0.5 uM after 24 hrs flow cytometry; format: functional
Procedure, shortened: as §1

[28] = tested on: CAL-33; assay: Cell cycle arrest in human CAL33 cells assessed as accumulation at S phase at 0.5 uM after 24 hrs flow cytometry; format: functional
Procedure, shortened: as §1

[29] = tested on: CAL-33; assay: Cell cycle arrest in human CAL33 cells assessed as accumulation at G1 phase at 5 uM after 24 hrs flow cytometry; format: functional
Procedure, shortened: as §1

[30] = tested on: CAL-33; assay: Cell cycle arrest in human CAL33 cells assessed as accumulation at G2 phase at 5 uM after 24 hrs flow cytometry; format: functional
Procedure, shortened: as §1

[31] = tested on: CAL-33; assay: Cell cycle arrest in human CAL33 cells assessed as accumulation at sub-G1 phase at 5 uM after 24 hrs flow cytometry; format: functional
Procedure, shortened: as §1

[32] = tested on: CAL-33; assay: Cell cycle arrest in human CAL33 cells assessed as accumulation at S phase at 5 uM after 24 hrs flow cytometry; format: functional
Procedure, shortened: as §1

Structure (SMILES): COc1ccc(S(=O)(=O)Nc2cccnc2Nc2ccc(O)cc2)cc1 [ABT-751]
- IC50 [8]: 2.2 µM
- IC50 [9]: 0.21 µM

Structure (SMILES): COc1ccc(CCc2cccc3c(=O)c4ccccc4[nH]c23)cc1O
- IC50 [8]: 0.51 µM
- IC50 [9]: 12 µM

Structure (SMILES): CCC1=C[C@@H]2CN(C1)Cc1c([nH]c3ccccc13)[C@@](C(=O)OC)(c1cc3c(cc1OC)N(C)[C@H]1[C@@](O)(C(=O)OC)[C@H](OC(C)=O)[C@]4(CC)C=CCN5CC[C@]31[C@@H]54)C2 [VINORELBINE]
- Activity [24]: 24.44%
- Activity [25]: 9.96%
- Activity [11]: 21.42%
- Activity [14]: 3.41%
- Activity [26]: 72.85%
- Activity [27]: 72.8%
- Activity [28]: 17.62%
- Activity [23]: 1.39%

Structure (SMILES): COc1ccc(CCc2cccc3c(=O)c4ccccc4[nH]c23)cc1OC
- IC50 [8]: > 10 µM
- IC50 [9]: > 50 µM

Structure (SMILES): COc1ccc(CCc2cccc3c(=O)c4ccccc4[nH]c23)cc1
- Activity [24]: 9.84%
- Activity [2]: 21.11%
- Activity [3]: 24.4%
- inhibition [4]: Active
- Activity [29]: 8.35%
- Activity [25]: 4%
- IC50 [5]: 0.05 µM
- Activity [6]: 0.83%
- IC50 [7]: 0.75 µM
- IC50 [8]: > 10 µM
- IC50 [9]: 0.051 µM
- Activity [10]: 25.15%
- Activity [30]: 35.16%
- Activity [11]: 14.55%
- IC50 [12]: 0.1 µM
- Activity [13]: 18.5%
- Activity [14]: 2.75%
- IC50 [15]: 0.037 µM
- Activity [16]: 73.1%
- Activity [26]: 81.81%
- Activity [27]: 57.42%
- Activity [17]: 26.55%
- Activity [18]: 15.2%
- Activity [28]: 28.46%
- Activity [31]: 22.73%
- Activity [19]: 4.6%
- Activity [20]: 19.58%
- Activity [21]: 37.16%
- Activity [22]: 34.34%
- Activity [32]: 33.12%
- Activity [23]: 0.65%

Structure (SMILES): CC(=O)O[C@@]12CO[C@@H]1C[C@H](O)[C@@]1(C)C(=O)[C@H](O)C3=C(C)[C@@H](OC(=O)[C@H](O)[C@@H](NC(=O)OC(C)(C)C)c4ccccc4)C[C@@](O)([C@@H](OC(=O)c4ccccc4)[C@H]21)C3(C)C.O.O.O [DOCETAXEL]
- Activity [24]: 17.11%
- Activity [25]: 4.99%
- Activity [11]: 7.85%
- Activity [14]: 2.76%
- Activity [26]: 88.24%
- Activity [27]: 88.2%
- Activity [28]: 15.41%
- Activity [23]: 0.86%

Structure (SMILES): CC[C@]1(O)C[C@H]2CN(CCc3c([nH]c4ccccc34)[C@@](C(=O)OC)(c3cc4c(cc3OC)N(C=O)[C@H]3[C@@](O)(C(=O)OC)[C@H](OC(C)=O)[C@]5(CC)C=CCN6CC[C@]43[C@@H]65)C2)C1 [VINCRISTINE]
- Activity [24]: 20.5%
- Activity [25]: 14.29%
- Activity [11]: 16.43%
- Activity [14]: 4.65%
- Activity [26]: 72.53%
- Activity [27]: 72.5%
- Activity [28]: 17.13%
- Activity [23]: 5.97%

Structure (SMILES): O=S1(=O)c2ccccc2Nc2c(CCc3ccc(O)c(O)c3)cccc21
- IC50 [8]: > 10 µM
- IC50 [9]: > 100 µM

More lines, main results first:

- inhibition [4]: Active
- IC50 [5]: 0.81 µM
- IC50 [7]: > 50 µM
- IC50 [8]: > 10 µM
- IC50 [9]: 0.87 µM
- IC50 [12]: 1.65 µM
Structure (SMILES): COc1ccc(CCc2cccc3c2Nc2ccccc2S3(=O)=O)cc1
- Activity [1]: 15.95%
- Activity [2]: 8.63%
- Activity [3]: 26.83%
- Activity [6]: 0.47%
- Activity [10]: 57.66%
- Activity [11]: 73.56%
- Activity [13]: 21.83%
- Activity [14]: 8.63%
- IC50 [15]: 0.627 µM
- Activity [16]: 87.92%
- Activity [17]: 24.77%
- Activity [18]: 14.77%
- Activity [19]: 2.46%
- Activity [20]: 12.4%
- Activity [21]: 8.22%
- Activity [22]: 34.12%
- Activity [23]: 1.63%

- IC50 [8]: > 10 µM
- IC50 [9]: > 50 µM
Structure (SMILES): COc1ccc(CCc2cccc3c2Nc2ccccc2S3(=O)=O)cc1OC

- IC50 [8]: 1.25 µM
- IC50 [9]: 7.2 µM
Structure (SMILES): COc1ccc(CCc2cccc3c2Nc2ccccc2S3(=O)=O)cc1O

- IC50 [8]: > 10 µM
- IC50 [9]: > 100 µM
Structure (SMILES): COc1cc(CCc2cccc3c2Nc2ccccc2S3(=O)=O)cc(OC)c1OC

- IC50 [5]: 0.017 µM
- IC50 [7]: 0.475 µM
- IC50 [8]: 2.4 µM
- IC50 [9]: 0.024 µM
Structure (SMILES): COc1ccc(CCN2C=CC=C3C2=Nc2ccccc2OS3(=O)=O)cc1

- IC50 [8]: > 10 µM
- IC50 [9]: > 50 µM
Structure (SMILES): O=c1c2ccccc2[nH]c2c(CCc3ccc(O)c(O)c3)cccc12

- inhibition [4]: Active
- IC50 [5]: > 100 µM
- IC50 [7]: > 100 µM
- IC50 [8]: > 10 µM
- IC50 [9]: > 100 µM
- IC50 [12]: > 50 µM
Structure (SMILES): COc1cc(CCc2cccc3c(=O)c4ccccc4[nH]c23)cc(OC)c1OC
- IC50 [15]: > 100 µM
